Reference: PubChem BioAssay AID602226 (The Scripps Research Institute Molecular Screening Center, 2012)
Calls of active or inactive are those of the source.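 Rule for the calls: active = average inhibition of labeled dioxin binding to the receptor of at least 10% at 10 µM; inactive = the rest.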

Tested on: Aryl hydrocarbon receptor (Cavia porcellus)
Assay: AHR ligand binders displacing [3H]TCDD, late-stage follow-up, counter-screen for AHR activator project, cell lysate, guinea pig liver cytosol, radiometric (AID 602226)
Settings: [3H]TCDD HAP binding; for inhibition: at 10 µM, stronger effect = higher value
Outline: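 Material: guinea pig hepatic cytosol, AHR source. Replicates: triplicate reactions per compound. Timing: 1 h compound–radioligand competition at room temperature. Signal: scintillation counting of hydroxyapatite-bound radioligand. Benchmarks: radioligand alone and 200 nM TCDF. Evaluation: % reduction of specific radioligand binding.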

[1] = measured here: IC50 range lower bound
[2] = measured here: IC50 range upper bound

Compound	inhibition	IC50 [1] [nM]	IC50 [2] [nM]
COc1ccccc1NC(=O)c1ccc(C(=O)Nc2ccccc2OC)nc1	32%		
Cc1csc(SCC(=O)Nc2ccc(Cl)cn2)n1	9.5% (inactive)		
COc1ccc(NC(=O)c2cccc3c(Br)cccc23)cc1	65%	100	1000
CCOC(=O)Cc1cc(-c2ccc(O)cc2)nc2ccc3ccccc3c12	39%	1000	
Cc1ccc(-c2cc(-c3cccs3)[nH]n2)c(O)c1	99%		100
Cc1nc(N)nc(Nc2ccc(Cl)cc2)c1Br	79%	100	1000
